GPR7 antagonist: blocks human GPR7 receptor signaling; GPR7-expressing cells, fluorescence antagonist assay; inhibition, % at 4.4 µM; actives 1.1% (n = 290,000); AID 1861; in the data active = inhibition above about 16%, passing the limit was not always enough;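 also: cells stimulated with the agonist NPW; 0% = agonist with vehicle and 100% = vehicle without agonist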
Target sequence (P48145 whole entry, looked up): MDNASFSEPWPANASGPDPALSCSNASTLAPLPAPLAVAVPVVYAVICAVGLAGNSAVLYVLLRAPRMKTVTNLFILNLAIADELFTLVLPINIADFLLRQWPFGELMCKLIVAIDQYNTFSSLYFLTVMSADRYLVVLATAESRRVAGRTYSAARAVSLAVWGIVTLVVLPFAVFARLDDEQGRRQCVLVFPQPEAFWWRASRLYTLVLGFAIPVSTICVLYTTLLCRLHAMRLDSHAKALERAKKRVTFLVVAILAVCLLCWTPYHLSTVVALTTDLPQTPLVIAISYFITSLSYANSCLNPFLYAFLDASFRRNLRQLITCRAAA
ZTA DNA inh: ZTA (EBV) inhibition in EBNA-1 counter-screen | actives 0.15% (n = 320,000) | P03206 | ZTA-DNA binding, fluorescence polarization | inhibition, % at 11 µM | AID 2234; in the data active = inhibition above about 33%
Target sequence (P03206 whole entry, looked up): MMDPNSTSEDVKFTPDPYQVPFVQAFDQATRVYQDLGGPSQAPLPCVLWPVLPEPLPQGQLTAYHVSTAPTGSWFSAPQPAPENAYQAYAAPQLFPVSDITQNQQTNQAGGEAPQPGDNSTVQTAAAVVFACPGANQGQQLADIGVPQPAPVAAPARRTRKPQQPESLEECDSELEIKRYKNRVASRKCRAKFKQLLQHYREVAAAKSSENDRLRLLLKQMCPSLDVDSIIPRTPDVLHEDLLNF
NS3 helicase inh: inhibitors of Hepatitis C virus NS3 helicase; NS3 helicase DNA unwinding, Cy5 molecular beacon fluorescence; inhibition, % at 10.9 µM; actives 0.56% (n = 290,000); AID 1800;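 active = inhibition above the mean of all tested compounds plus 3 SD, set per campaign, cut at about 35% in these data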;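 also: 0% = DMSO wells and 100% = thioflavine S control wells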
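Control set: DMSO versus 110 µM thioflavine S; Material: NS3 helicase fragment of HCV; Measured by: Cy5 fluorescence at 0 and 60 min, beacon hairpin quenching; Read-out basis: percent inhibition from t60/t0 fluorescence ratio; Times: reaction time 60 min, 25 °C; Repeats: single replicate; Compound dosing: single dose, 10.9 µM nominal final, DMSO 0.8% final.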
DNA FID counter: displaces DNA intercalator in HCV helicase counter-screen; DNA fluorescent intercalator displacement, fluorescence; inhibition, % at 7.9 µM; actives 0.17% (n = 290,000); in the data active = inhibition above about 37%;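 also: 0% = vehicle and 100% = reference compound; higher means more ethidium bromide displaced from hairpin DNA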
EBNA-1 inhibitor: blocks EBNA-1 binding to DNA. actives 0.34% (n = 300,000). EBNA-1 DNA binding, fluorescence polarization. inhibition, % at 14.8 µM; in the data active = inhibition above about 28%
EBNA-1 inh conf: EBNA-1 (EBV) inhibition, confirmation; shares compounds with EBNA-1 inhibitor; inhibition, % at 14.8 µM; actives 35% (n = 830); Recombinant EBNA-1 DBD, Cy5-DNA fluorescence polarization;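 active = mean inhibition across replicates above a set limit taken from the earlier primary screen, cut at about 28% in these data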;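 also: plate controls were EBNA-1 protein with DMSO for no effect and wells lacking EBNA-1 for full effect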
ZTA DNA inh trip: blocks Epstein-Barr virus ZTA in triplicate, EBNA-1 counter-screen. shares compounds with EBNA-1 inhibitor. Zta-ZRE DNA binding, Cy5 fluorescence polarization. inhibition, % at 11.1 µM. 830 tested, under 10 active. AID 2328;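 active = mean inhibition over triplicates above a set limit taken from the primary EBNA-1 screen, cut at about 37% in these data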;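 also: purified full length Zta protein with Cy5 labeled ZRE DNA probe; 0% = Zta with DMSO and 100% = wells lacking Zta protein; inhibitors lower polarization by freeing the labeled DNA probe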
Starred values were filed as active, the others as inactive; x = not tested or not shown; + = active, no number; ! = a repeat was not active. Most compounds without a hit are left out; they make up all but 2% or so of the library.

SMILES | GPR7 antagonist | ZTA DNA inh | NS3 helicase inh | DNA FID counter | EBNA-1 inhibitor | EBNA-1 inh conf | ZTA DNA inh trip
Cc1ccc(S(=O)(=O)N2CCC(C(=O)N3CCC3)CC2)cc1 | -6 | 3 | 4 | -7 | 1 | x | x
N#Cc1ccsc1NC(=O)COC(=O)c1cc2ccccc2cc1O | -6 | 8 | 13 | -2 | 48* | 14 | 5
COc1cccc(OC)c1C(=O)Nc1nc2cc3c(cc2s1)OCO3 | -10 | -3 | 0 | -10 | 33* | 60* | 7
CCc1nn(C(CC)C(=O)NCCCN2CC(C)CC(C)C2)c(=O)c2cc3oc(C)cc3n12 (stereo unspecified) | -24 | -17 | -10 | 12 | -2 | x | x
O=C(Nc1cccc(C(F)(F)F)c1)c1ccc2nc(-c3ccco3)c(-c3ccco3)nc2c1 | 8 | -21 | 23 | -11 | 68* | 4 | 8
CCN1C(=O)c2cccc3c(S(=O)(=O)Nc4ccccc4)ccc1c23 | -16 | 2 | -11 | -10 | 9 | x | x
O=C(N/N=C/c1ccc(-c2ccc(S(=O)(=O)Nc3ncccn3)cc2)o1)c1cc2ccccc2cc1O | -11 | 28 | 33 | -25 | 32* | 46* | 41*
Cc1cc(C)c2cccc(NC(=S)NC(=O)c3ccccc3)c2n1 | 5 | 2 | 6 | -1 | 34* | 28* | 5
Cn1nnnc1SCCNCc1ccccc1OCc1ccc(Cl)cc1 | 10 | -12 | -43 | 11 | -7 | x | x
COc1ccc(/C(C)=N\Nc2nc(-c3ccccc3)cc(=O)[nH]2)cc1 | -10 | 8 | -2 | -4 | 42* | 20 | 5
CCC(=O)N1N=C(c2c(-c3ccccc3)c3cc(Cl)ccc3[nH]c2=O)CC1c1ccco1 (stereo unspecified) | -5 | 6 | 3 | -22 | 0 | x | x
O=C(NC(Cc1c[nH]c2ccccc12)C(=O)O)c1ccc(F)cc1 (stereo unspecified) | 0 | -11 | 5 | 7 | 6 | x | x
CCCc1c(O)c2ccccc2[nH]c1=O | -12 | 7 | -1 | -3 | 2 | x | x
Cc1ccn2c(=O)nc(SCC(=O)N3N=C(c4cccs4)CC3c3ccc(F)cc3)nc2c1 (stereo unspecified) | x | -4 | x | x | -1 | x | x
COc1cc(OC)cc(C(=O)NCC(C)NC(=O)c2cc(OC)cc(OC)c2)c1 (stereo unspecified) | x | 18 | x | x | 4 | x | x
Cc1ccc(C(C(=O)NCC2CCCO2)N(Cc2ccccc2F)C(=O)Cn2nnc(-c3cccs3)n2)cc1 (stereo unspecified) | 1 | -10 | -2 | -25 | 37* | -1 | 0
Cc1ccc(C(=O)NCC(=O)OCn2nnc3ccccc3c2=O)cc1 | x | 1 | x | x | x | x | x
CCOc1ccc(NC(=O)c2cc3cc4ccc(OC)cc4nc3o2)cc1 | -3 | 3 | 6 | 1 | 29* | 45* | 5
Cn1nnc(NC(=S)NC(=O)c2cccc3ccccc23)n1 | -4 | 8 | -2 | -6 | 12 | x | x
COc1ccc(Nc2nc(NCc3ccco3)nc(N)c2[N+](=O)[O-])cc1 | -14 | 17 | -8 | 1 | 39* | 12 | 1
Cc1cc(C(C)(C)C)ccc1OCCCCN1CCCC1 | -2 | -8 | -42 | 21 | -6 | x | x
COc1cc(C(=O)NC2CC(C)(C)Cc3c2cnn3-c2ccccc2)cc(OC)c1OC (stereo unspecified) | -10 | 2 | -1 | -43 | 32* | 34* | 1
COc1ccc(CC(=S)NCCc2ccccc2)cc1 | 21 | 2 | -5 | -8 | -8 | x | x
Cc1ccccc1CNC(=O)C1CCN(c2nnc(N3CCCC3=O)s2)CC1 | -3 | -10 | -13 | -2 | 96* | -8 | 0
COc1cc(NC(=O)COC(=O)/C=C/c2ccc(Cl)cc2Cl)cc(OC)c1 | 0 | -2 | 0 | 0 | 53* | 59* | 6
SMILES | GPR7 antagonist | ZTA DNA inh | NS3 helicase inh | DNA FID counter | EBNA-1 inhibitor | EBNA-1 inh conf | ZTA DNA inh trip
Cc1cccc(C(=O)N/N=C/c2ccc(OC3CSC3)cc2)c1 | -6 | 4 | 3 | -6 | 35* | 4 | -4
Cc1nn(Cc2ccccc2)c(C)c1NC(=O)c1cc(-c2ccc3c(c2)OCO3)on1 | -4 | -13 | 2 | -2 | 42* | 43* | 4
O=C(NCCc1c[nH]c2ccccc12)C1CCC(Cn2c(=S)[nH]c3ccccc3c2=O)CC1 (stereo unspecified) | -14 | 15 | -25 | -34 | 28* | 7 | -5
C=CCn1c(=NC(=O)c2cc(-c3cccs3)nc3ccccc23)sc2cc(S(N)(=O)=O)ccc21 | -2 | 7 | 14 | -12 | 29* | 22 | 10
COC(=O)C1CCCCN1C(=O)c1cc(COc2cccc3cccnc23)on1 (stereo unspecified) | -11 | 6 | -2 | -45 | 1 | x | x
Cc1cccc(C)c1NC(=O)Cn1nnc(C(=O)Nc2ccc(F)cc2F)c1N | 1 | -6 | 8 | -5 | 28* | 29* | -4
O=C1/C(=C\c2ccc(O)cc2)SC(=S)N1c1cccnc1 | 0 | 7 | 4 | 7 | 31* | 21 | 11
CCOc1ccc(CN(CC)C(=O)Cc2c[nH]c3ccccc23)cc1OC | -15 | 4 | -1 | -36 | -4 | x | x
COc1ccc(C2C3=C(CCCC3=O)N(CC(=O)O)C3=C2C(=O)CCC3)cc1Cl | 0 | -7 | 30 | -9 | 9 | x | x
CCn1c(CSc2nnc3ccccn23)nc2cc(C(=O)O)ccc21 | -5 | 30 | -5 | -5 | 45* | 44* | 82*
Cc1ccccc1OCC(=O)Nc1ccc2c(c1)Cc1ccccc1-2 | -5 | 11 | -2 | 1 | 29* | 4 | 1
Cc1ccc(O)c(CP(=O)(c2ccccc2)c2ccccc2)c1 | -2 | -1 | -10 | -22 | 8 | x | x
CCCC(=O)Nc1ccc2nc(SCC(=O)Nc3ccc(N4CCOCC4)c(Cl)c3)sc2c1 | -12 | 16 | -18 | -9 | 67* | 71* | 4
CCOC(=O)c1c(S(=O)(=O)Nc2ccccn2)c(C)n(C)c1C | -9 | 10 | 0 | -10 | 5 | x | x
COc1cc(NC(=O)C2CC(c3ccccc3Cl)=NO2)cc(OC)c1OC (stereo unspecified) | -8 | -5 | -8 | -20 | 3 | x | x
COc1cc(NC(=O)CSc2nnnn2Cc2ccccc2)cc(OC)c1 | 13 | -17 | 5 | -16 | 0 | x | x
COc1ccccc1CNC(=O)COC(=O)c1ccc(C)c(S(=O)(=O)N2CCCCC2)c1 | -2 | -2 | -7 | -58 | 2 | x | x
O=C(Cc1ccc(-n2cccc2)cc1)NCc1cccs1 | 19 | 0 | 1 | -1 | 32* | 20 | 1
Cc1ccc(-c2nnn(CC(=O)NCCc3ccc4c(c3)OCO4)n2)cc1 | -8 | 6 | -3 | -4 | 44* | 10 | 9
COc1ccc(C(=O)Nc2ccccc2-c2nnn(CC(=O)NCc3ccco3)n2)cc1 | -9 | 2 | 1 | -3 | 54* | 15 | 6
CCOC(=O)c1c(C)[nH]c(C(=O)OCC(=O)Nc2ccc(OC)c(Cl)c2)c1C | -3 | 22 | 3 | -1 | 94* | 32* | -5
